Converted amounts (≈) assume the structure as drawn. The source made the active and inactive calls. No cut-off for these calls is given here.
How the values were obtained:
Escherichia coli [1] = assay: Antimicrobial activity against Escherichia coli CDC F-50 measured every 24 hrs for 5 days by two-fold serial dilution method; assay type: functional
Candida albicans [2] = assay: Antimicrobial activity against Candida albicans 855-653 measured after 14 days by two-fold serial dilution method; assay type: functional
Aspergillus niger [3] = assay: Antimicrobial activity against Aspergillus niger BKMF-1119 measured after 14 days by two-fold serial dilution method; assay type: functional, organism-based
[4] = test system: Trichophyton mentagrophytes var. granulosum; assay: Bactericidal activity against Trichophyton mentagrophytes var. granulosum 1773 measured after 4 hrs; assay type: functional
In short: (§1)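 Microbicidal (bactericidal/fungicidal) concentration, killing of microbial cells, determined per literature procedures; tests in duplicate, repeated twice.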

[5] = test system: Trichophyton mentagrophytes; assay: Antimicrobial activity against Trichophyton mentagrophytes var. gypseum 1773 measured after 14 days by two-fold serial dilution method; assay type: functional
Staphylococcus aureus [6] = assay: Antimicrobial activity against Staphylococcus aureus 209p measured every 24 hrs for 5 days by two-fold serial dilution method; assay type: functional
Aspergillus niger [7] = assay: Bactericidal activity against Aspergillus niger BKMF-1119 measured after 4 hrs; assay type: functional, organism-based; in short: as §1
Bacillus cereus [8] = assay: Antimicrobial activity against Bacillus cereus ATCC 8035 measured every 24 hrs for 5 days by two-fold serial dilution method; assay type: functional
Candida albicans [9] = assay: Bactericidal activity against Candida albicans 855-653 measured after 4 hrs; assay type: functional; in short: as §1
Pseudomonas aeruginosa [10] = assay: Bactericidal activity against Pseudomonas aeruginosa ATCC 9027 measured after 4 hrs; assay type: functional; in short: as §1
Escherichia coli [11] = assay: Bactericidal activity against Escherichia coli CDC F-50 measured after 4 hrs; assay type: functional; in short: as §1
Bacillus cereus [12] = assay: Bactericidal activity against Bacillus cereus ATCC 8035 measured after 4 hrs; assay type: functional; in short: as §1
Staphylococcus aureus [13] = assay: Bactericidal activity against Staphylococcus aureus 209p measured after 4 hrs; assay type: functional; in short: as §1
Pseudomonas aeruginosa [14] = assay: Antimicrobial activity against Pseudomonas aeruginosa ATCC 9027 measured every 24 hrs for 5 days by two-fold serial dilution method; assay type: functional

Compound	MIC (Escherichia coli [1])	MIC (Candida albicans [2]; 855-653, 336 h)	MIC (Aspergillus niger [3])	MIC [4]	MIC [5]	MIC (Staphylococcus aureus [6])	MIC (Aspergillus niger [7])	MIC (Bacillus cereus [8])	MIC (Candida albicans [9]; 855-653, 4 h)	MIC (Pseudomonas aeruginosa [10])	MIC (Escherichia coli [11])	MIC (Bacillus cereus [12]; ATCC 8035, 4 h)	MIC (Staphylococcus aureus [13])	MIC (Pseudomonas aeruginosa [14])	MIC (Bacillus cereus [12])	MIC (Candida albicans [9])	MIC (Candida albicans [2])	MIC (Pseudomonas aeruginosa [10]; ATCC 9027, 4 h)	MIC (Escherichia coli [11]; CDC F-50, 4 h)
CCCCCCCCCCCC[N+](C)(C)CCCNC(c1cc(C(C)(C)C)c(O)c(C(C)(C)C)c1)P(=O)(OCC)OCC (configuration not stated)	inactive	44.3 µM	inactive	inactive	inactive	22 µM	inactive	177 µM	44.3 µM	inactive	inactive	177 µM	22 µM	inactive	–	–	–	–	–
CC[N+](C)(C)CCCNC(=O)CCc1cc(C(C)(C)C)c(O)c(C(C)(C)C)c1	inactive	265 µM	inactive	inactive	inactive	inactive	inactive	inactive	265 µM	inactive	inactive	–	inactive	inactive	inactive	–	–	–	–
CC[N+](C)(C)CCNC(=O)CCc1cc(C(C)(C)C)c(O)c(C(C)(C)C)c1	inactive	68.5 µM	inactive	inactive	inactive	inactive	inactive	inactive	–	inactive	inactive	–	inactive	inactive	inactive	inactive	–	–	–
CCOP(=O)(OCC)C(NCC[N+](C)(C)CC)c1cc(C(C)(C)C)c(O)c(C(C)(C)C)c1 (configuration not stated)	inactive	–	inactive	inactive	inactive	56.8 µM	inactive	56.8 µM	–	inactive	inactive	56.8 µM	56.8 µM	inactive	–	inactive	inactive	–	–
CCCCCCCCCCCCCCCC[N+](C)(C)CCCNC(=O)CCc1cc(C(C)(C)C)c(O)c(C(C)(C)C)c1	inactive	187 µM	inactive	inactive	inactive	47 µM	inactive	375 µM	375 µM	inactive	inactive	375 µM	inactive	inactive	–	–	–	–	–
CC[N+](C)(C)CCCNC(c1cc(C(C)(C)C)c(O)c(C(C)(C)C)c1)P(=O)(OC(C)C)OC(C)C (configuration not stated)	inactive	422 µM	inactive	inactive	inactive	105 µM	inactive	105 µM	422 µM	inactive	inactive	421 µM	105 µM	inactive	–	–	–	–	–
CCCCCCCCCCCC[N+](C)(C)CCCNC(=O)CCc1cc(C(C)(C)C)c(O)c(C(C)(C)C)c1	inactive	–	inactive	inactive	inactive	102 µM	inactive	206 µM	–	inactive	inactive	206 µM	102 µM	inactive	–	inactive	inactive	–	–
CC(C)OP(=O)(OC(C)C)C(NCC[N+](C)(C)Cc1ccccc1)c1cc(C(C)(C)C)c(O)c(C(C)(C)C)c1 (configuration not stated)	inactive	195 µM	inactive	inactive	inactive	24.3 µM	inactive	48.8 µM	–	inactive	inactive	48.8 µM	97.3 µM	inactive	–	inactive	–	–	–
CCCCCCCCCC[N+](C)(C)CCCNC(=O)CCc1cc(C(C)(C)C)c(O)c(C(C)(C)C)c1	26.8 µM	0.9 µM	inactive	inactive	inactive	1.5 µM	inactive	6.7 µM	0.9 µM	–	–	107 µM	3.3 µM	26.8 µM	–	–	–	26.8 µM	53.6 µM
CCCCCCCCCCCCCCCC[N+](C)(C)CCNC(=O)CCc1cc(C(C)(C)C)c(O)c(C(C)(C)C)c1	inactive	383 µM	inactive	inactive	inactive	95.7 µM	inactive	383 µM	383 µM	inactive	inactive	–	inactive	inactive	inactive	–	–	–	–
CCCCCCCCCCCC[N+](C)(C)CCNC(=O)CCc1cc(C(C)(C)C)c(O)c(C(C)(C)C)c1	inactive	419 µM	inactive	inactive	inactive	52.4 µM	inactive	419 µM	419 µM	inactive	inactive	419 µM	52.4 µM	inactive	–	–	–	–	–
CCCCCCCCCC[N+](C)(C)CCNC(=O)CCc1cc(C(C)(C)C)c(O)c(C(C)(C)C)c1	27.4 µM	3.3 µM	inactive	inactive	inactive	1.6 µM	inactive	6.8 µM	6.9 µM	–	–	55 µM	1.6 µM	27.4 µM	–	–	–	55 µM	55 µM
O=C(N[C@H](CO)[C@H](O)c1ccc([N+](=O)[O-])cc1)C(Cl)Cl [CHLORAMPHENICOL]	386 µM (≈ 125 µg/mL)	–	–	–	–	193 µM (≈ 62.4 µg/mL)	–	193 µM (≈ 62.4 µg/mL)	–	–	–	–	–	–	–	–	–	–	–
CCCCCCCCCCCC[N+](C)(C)CCNC(c1cc(C(C)(C)C)c(O)c(C(C)(C)C)c1)P(=O)(OCC)OCC (configuration not stated)	inactive	45.2 µM	inactive	inactive	inactive	45.2 µM	inactive	361 µM	45.2 µM	inactive	inactive	361 µM	45.2 µM	inactive	–	–	–	–	–
CCCCCCCC[N+](C)(C)CCNC(=O)CCc1cc(C(C)(C)C)c(O)c(C(C)(C)C)c1	inactive	29 µM	inactive	inactive	inactive	29 µM	inactive	58 µM	29 µM	inactive	inactive	58 µM	29 µM	inactive	–	–	–	–	–
CCn1cc(C(=O)O)c(=O)c2cc(F)c(N3CCNCC3)cc21 [NORFLOXACIN]	4.7 µM (≈ 1.5 µg/mL)	–	–	–	–	7.5 µM (≈ 2.4 µg/mL)	–	25 µM (≈ 7.98 µg/mL)	–	–	–	50 µM (≈ 16 µg/mL)	7.5 µM (≈ 2.4 µg/mL)	9.4 µM (≈ 3 µg/mL)	–	–	–	48.8 µM (≈ 15.6 µg/mL)	4.7 µM (≈ 1.5 µg/mL)
